The values below come from paper PMC2973230 (Biochemical Journal, 2010).

Test [1] concerns the target T1, OgOGA (Oceanicola granulosus OGA) (Oceanicola granulosus, UniProt Q2CEE3). The test is described as follows: Inhibition of OgOGA by OGA inhibitors, 4MU-GlcNAc substrate. The test is classed as biochemical. In outline: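 OgOGA was a GST fusion expressed in E. coli and purified by affinity, anion-exchange and size-exclusion steps. Activity was measured in 25 mM Tris/HCl pH 7.5 with 0.1 mg/ml BSA and 2% DMSO at 37 °C. 4MU-GlcNAc was used at its Km for 20 min, with fluorescence read at ex 360/em 460 nm. Run in triplicate.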

Test [2] addresses T1, OgOGA (Oceanicola granulosus OGA). Briefly: Enzymatic deglycosylation of glycopeptide monitored by LC-MS. The format is biochemical. As to conditions: detected by LC-MS; 785 Da to 582 Da. The essentials: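 OgOGA expressed in E. coli as a GST fusion from a gene cloned from genomic DNA, then purified by affinity, anion-exchange and size-exclusion chromatography. Glycopeptide loss of GlcNAc followed by LC–MS: reversed-phase C18 HPLC with diode-array UV detection, coupled to a high-resolution TOF mass spectrometer.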

The term IC50 denotes the concentration needed to halve the response being measured. Read a high IC50 as lower potency.

T1 sequence (Q2CEE3 whole entry, the tested form may be a part): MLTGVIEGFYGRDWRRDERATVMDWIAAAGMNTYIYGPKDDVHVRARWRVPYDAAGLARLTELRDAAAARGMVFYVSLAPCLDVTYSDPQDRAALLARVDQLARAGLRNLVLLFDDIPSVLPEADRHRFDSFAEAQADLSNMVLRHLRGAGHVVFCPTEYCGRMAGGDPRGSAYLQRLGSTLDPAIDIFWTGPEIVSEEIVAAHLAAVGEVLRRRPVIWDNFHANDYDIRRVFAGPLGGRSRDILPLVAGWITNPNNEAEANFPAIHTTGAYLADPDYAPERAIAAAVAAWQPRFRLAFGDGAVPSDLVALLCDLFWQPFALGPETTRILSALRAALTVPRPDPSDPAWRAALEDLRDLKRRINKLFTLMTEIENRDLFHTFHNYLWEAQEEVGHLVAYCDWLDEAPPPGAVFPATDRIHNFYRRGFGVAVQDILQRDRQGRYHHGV

The compound `CC(=O)N[C@H]1/C(=N/OC(=O)Nc2ccccc2)O[C@H](CO)[C@@H](O)[C@@H]1O` [PUGNAc, O-(2-acetamido-2-deoxy-D-glucopyranosylidene)amino-N-phenylcarbamate] had an IC50 in test [1] of 11 µM. As to Ac-VAHS(-β-O-GlcNAc)GA-NH2, the “Deglycosylation of glycopeptide by OgOGA” value in test [2] is reported as “quantitatively deglycosylate”.
